The source of these data is ChEMBL document CHEMBL3784970, “Synthesis and molecular docking of N'-arylidene-5-(4-chlorophenyl)-1-(3,4-dichlorophenyl)-4-methyl-1H-pyrazole-3-carbohydrazides as novel hypoglycemic and antioxidant dual agents” (Bioorg Med Chem, 2016).

Data set [1] relates to Rattus norvegicus. Kind of data set: Antidiabetic activity in streptozotocin/nicotinamide-induced Wistar rat model of diabetes assessed as plasma glucose reduction at 50 mg/kg, ig measured at 1 to 7 hrs post dose by glucometric analysis. It is filed as functional, organism-based.
Data set [2] in a line: Antioxidant activity assessed as DPPH radical scavenging activity incubated for 20 mins. Format: physicochemical. The method, boiled down: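 DPPH (100 μM in ethanol) was mixed with sample at different concentrations and incubated 20 min at room temperature in the dark, then A517 was read. % scavenging was calculated against a water control. IC was reported as mean ± SEM, n = 3.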

Data set [3] can be described thus: Antioxidant activity assessed as DPPH radical scavenging activity at 100 uM incubated for 20 mins. Format: physicochemical.
Data set [4] is described as follows: Antioxidant activity assessed as DPPH radical scavenging activity at 1 uM incubated for 20 mins. It is filed as physicochemical.
The nature of data set [5]: Antioxidant activity assessed as DPPH radical scavenging activity at 10 uM incubated for 20 mins. It is filed as physicochemical.
Data set [6] relates to Rattus norvegicus. As to the kind of experiment: Antidiabetic activity in streptozotocin/nicotinamide-induced Wistar rat model of diabetes assessed as plasma glucose variation at 50 mg/kg, ig measured at 3 hrs post dose by glucometric analysis (reference value: -13 +/- 10%). Format: functional.
The test system of data set [7] is Rattus norvegicus. Kind of data set: Antidiabetic activity in streptozotocin/nicotinamide-induced Wistar rat model of diabetes assessed as plasma glucose variation at 50 mg/kg, ig measured at 1 hr post dose by glucometric analysis (reference value: 17 +/- 8%). It is filed as functional.
In data set [8] the test system is Rattus norvegicus. As to the kind of experiment: Antidiabetic activity in streptozotocin/nicotinamide-induced Wistar rat model of diabetes assessed as plasma glucose variation at 50 mg/kg, ig measured at 7 hrs post dose by glucometric analysis (reference value: -5 +/- 8%). Format: functional.
In data set [9] the test system is Rattus norvegicus. Kind of data set: Antidiabetic activity in streptozotocin/nicotinamide-induced Wistar rat model of diabetes assessed as plasma glucose variation at 50 mg/kg, ig measured at 5 hrs post dose by glucometric analysis (reference value: -2 +/- 6%). It is filed as functional.

Calls of active or inactive are those of the source. The rule behind the calls is not given here.

With `COc1cc(/C=N/NC(=O)c2nn(-c3ccc(Cl)c(Cl)c3)c(-c3ccc(Cl)cc3)c2C)ccc1O`, in data set [1], the result was Active.
As for `Cc1c(C)c2c(c(C)c1O)CC[C@@](C)(CCC[C@H](C)CCC[C@H](C)CCCC(C)C)O2` [ALPHA-TOCOPHEROL], the IC50 in data set [2] was 10.9 µM.
Turning to `COc1cc(/C=C/C(=O)O)ccc1O` [FERULATE], the Activity in data set [3] came out at 78.73%; in data set [4], 3.06%; in data set [5] it was 14.52%. The IC50 in [2] came out at 47.7 µM.
With `COc1ccc(Cl)cc1C(=O)NCCc1ccc(S(=O)(=O)NC(=O)NC2CCCCC2)cc1` [GLYBURIDE], the Activity in [6] is listed as -31%; in data set [7] it was -4%; in [8], -31%; in [9], -31%.
On to `O=c1c(O)c(-c2ccc(O)c(O)c2)oc2cc(O)cc(O)c12` [QUERCETIN], for which the IC50 in data set [2] came to 31.7 µM.
As to `Cc1c(C(=O)NN2CCCCC2)nn(-c2ccc(Cl)cc2Cl)c1-c1ccc(Cl)cc1` [RIMONABANT], the Activity in data set [6] is reported as -21%; in data set [7], -30%; in data set [8], -39%; in data set [9], -30%.
As for `COc1cc(/C=C/C(=O)O)cc(OC)c1O` [SINAPINATE], the Activity in [3] turned out to be 90.61%; in data set [4], 2.65%; in data set [5], 23.29%. The IC50 in [2] amounted to 35.8 µM.
